From ChEMBL document CHEMBL1955847, “2-Morpholinoisoflav-3-enes as flexible intermediates in the synthesis of phenoxodiol, isophenoxodiol, equol and analogues: vasorelaxant properties, estrogen receptor binding and Rho/RhoA kinase pathway inhibition” (Bioorg Med Chem, 2012) come the findings set out here.

For test [1], the system named is Aorta. Briefly: Vasorelaxant activity in Sprague-Dawley rat thoracic aorta assessed as inhibition of U46619-induced GTP RhoA level at 100 uM pretreated for 30 mins measured after 45 mins by spectrometric analysis. It is filed as functional, tissue-based. The method in brief: (§1)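 Male Sprague-Dawley thoracic aortic rings were denuded of endothelium and pretreated 30 min with compound, flavone or vehicle, then contracted with 30 nM U46619. Rings were snap-frozen in liquid N2 and homogenized in lysis buffer, then spun at 12,000g for 15 min at 4 °C. Supernatant was run in a RhoA G-LISA with HRP detection and absorbance read at 490 nm. Triplicate.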

The subject of test [2] is Aorta. Briefly: Vasorelaxant activity in Sprague-Dawley rat thoracic aorta assessed as inhibition of phenylephirne-induced contraction. It is filed as functional, tissue-based. The method in brief:
(§2)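 Aortic rings 2–3 mm long from male Sprague-Dawley rats were bathed in Krebs-bicarbonate at 37 °C, pH 7.4, aerated with 95% O2/5% CO2, and equilibrated 1 h at 1 g resting tension. Rings were maximally contracted with KPSS (122.7 mM KCl) and re-equilibrated, then given submaximal phenylephrine. Endothelium was checked with acetylcholine, and cumulative concentration-response curves were run. DMSO was at most 0.1%. n = 3–5.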

Test [3] relates to Aorta. In words: Vasorelaxant activity in Sprague-Dawley rat thoracic aorta assessed as inhibition of U46619-induced vascular tension at 100 uM pretreated for 30 mins. It is filed as functional, tissue-based. In a few lines: (§3)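 Male Sprague-Dawley thoracic aortic rings were held in Krebs-bicarbonate at 37 °C, pH 7.4, gassed with 95% O2/5% CO2. Rings were pretreated 30 min with compound or vehicle, then contracted with 30 nM U46619, and vascular tension was recorded. Final DMSO was 0.1%. n = 2, run in duplicate.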

The target of test [4] is T1, Estrogen receptor (Rattus norvegicus, UniProt P06211).
T1 sequence (P06211 whole entry): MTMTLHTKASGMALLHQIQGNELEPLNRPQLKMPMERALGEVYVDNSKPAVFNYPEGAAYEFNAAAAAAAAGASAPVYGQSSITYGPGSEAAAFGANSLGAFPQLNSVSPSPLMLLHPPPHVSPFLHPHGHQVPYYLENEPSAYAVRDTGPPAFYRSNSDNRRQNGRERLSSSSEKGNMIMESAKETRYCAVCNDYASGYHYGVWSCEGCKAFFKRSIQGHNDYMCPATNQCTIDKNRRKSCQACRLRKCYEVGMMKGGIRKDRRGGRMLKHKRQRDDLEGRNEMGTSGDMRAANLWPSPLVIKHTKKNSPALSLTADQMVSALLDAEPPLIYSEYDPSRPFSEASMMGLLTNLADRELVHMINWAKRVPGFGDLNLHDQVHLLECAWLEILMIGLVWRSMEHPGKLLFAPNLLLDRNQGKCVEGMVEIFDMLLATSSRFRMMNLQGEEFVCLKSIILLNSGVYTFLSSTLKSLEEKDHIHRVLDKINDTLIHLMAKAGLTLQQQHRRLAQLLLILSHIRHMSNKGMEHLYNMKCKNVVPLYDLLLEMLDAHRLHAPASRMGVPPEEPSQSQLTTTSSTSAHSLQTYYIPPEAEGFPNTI
In words: Displacement of [3H]estradiol from rat uterine cytosolic estrogen receptor. The method in brief:
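Rat uterine cytosol incubated with 0.2 nM [3H]-estradiol in 10 mM Tris (pH 7.4, 1.5 mM EDTA, 10% w/v glycerol, 1 mM PMSF), with and without ICI 182,780 to define binding. Compounds were made from 10 mM DMSO stocks and diluted into buffer, giving 0.1% v/v DMSO at the top concentration and in all lower dilutions.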

For test [5], the system named is Aorta. In words: Vasorelaxant activity in Sprague-Dawley rat thoracic aorta assessed as inhibition of phenylephirne-induced contraction at highest concentration. It is filed as functional, tissue-based. The method in brief: as §2
The test system of test [6] is Aorta. Briefly: Vasorelaxant activity in Sprague-Dawley rat thoracic aorta assessed as inhibition of phenylephirne-induced contraction in presence of 0.1 uM estrogen receptor antagonist ICI 182780. It is filed as functional, tissue-based.
For test [7], the system named is Aorta. Briefly: Vasorelaxant activity in Sprague-Dawley rat thoracic aorta assessed as inhibition of U46619-induced GTP RhoA level at 300 uM pretreated for 30 mins measured after 45 mins by spectrometric analysis. It is filed as functional, tissue-based. The method in brief:
as §1

The test system of test [8] is Aorta. In words: Vasorelaxant activity in Sprague-Dawley rat thoracic aorta assessed as inhibition of U46619-induced vascular tension at 300 uM pretreated for 30 mins. It is filed as functional, tissue-based. In a few lines: as §3

One may read the IC50 as the concentration that gives 50% inhibition. The low end stands for higher potency, the high end for lower potency. What is called pIC50 is the IC50 on a negative log10 scale, so that one unit is a factor of ten.

Each structure is given as a SMILES string. Calls of active or inactive are those of the source. No cut-off for these calls is given here.

With `Oc1ccc(C2COc3ccccc3C2)cc1` (stereo unspecified), the outcome in test [1] and in test [3] was Active. The Activity result in test [2] is “Dose-dependent effect”. The compound further gave an IC50 in test [4] of 7590 nM.

In the case of `c1ccc(C2COc3ccccc3C2)cc1` (stereo unspecified), the result in test [5], in test [1] and in test [3] was Active. Besides, the outcome in test [6] was inactive. Besides, in test [4], the pIC50 was more than 5.

Consider `Oc1ccc2c(c1)OCC(c1ccccc1)C2` (stereo unspecified), for which the outcome in test [1] and in test [3] was Active. In addition, the Activity entry in test [2] was “Dose-dependent effect”. Moreover, the IC50 in test [4] is 3630 nM.

For the compound `O=c1cc(-c2ccccc2)oc2ccccc12`, the result in test [7] and in test [8] was Active.

In the case of `Oc1ccc(C2=COc3cc(O)ccc3C2)cc1` [ISOPHENOXODIOL], the Activity entry in test [2] was “Dose-dependent effect”. In test [4], this compound gave an IC50 of 234 nM.

In the case of `Oc1ccc(C2COc3cc(O)ccc3C2)cc1` (racemic), the result in test [1] and in test [3] was Active. Besides, the Activity entry in test [2] is “Dose-dependent effect”. Also, the IC50 in test [4] was 1660 nM.

For the compound `Oc1ccc(C2=Cc3ccc(O)cc3OC2)cc1` [IDRONOXIL], the outcome in test [1] and in test [3] was Active. Besides, the Activity entry in test [2] is “Dose-dependent effect”. Further, the IC50 in test [4] is 661 nM.

In test [4], `C[C@]12CC[C@@H]3c4ccc(O)cc4C[C@@H](CCCCCCCCC[S+]([O-])CCCC(F)(F)C(F)(F)F)[C@H]3[C@@H]1CC[C@@H]2O` (stereo partly specified) [FULVESTRANT] had an IC50 of 5.89 nM.
